Screening data as filed in PubChem.
Only some compounds are listed: those with a hit (about 1.2% of all), similar ones and a draw of the others.
proCasp7 act: procaspase-7 activators, primary screen, counter-screen for procaspase-3 activator project, biochemical, absorbance, HTS, human | activation, % at 8.5 µM | Caspase-7 (Homo sapiens), P55210 | 330,000 tested, 0.093% active | recombinant procaspase-7, Ac-DEVD-pNA absorbance 405 nm; D23A/D198A/D206A triple mutant, cannot self-cleave; scale: DMSO 0, 5 µM enzyme 100;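 active = percent activation above the screen-wide mean plus 3 SD, cut at about 25% in these data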
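System: Procaspase-7 triple mutant (PC-7 D3A); measure: % activation from two-timepoint absorbance difference, scaled to controls; times: 1 h compound preincubation, 2 h substrate cleavage, 25 °C; also added: Ac-DEVD-pNA substrate, 400 µM as added; measured by: Epi-absorbance of released pNA at 405 nm, two timepoints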
TPT1 inh: Candida albicans TPT1 enzyme inhibitors, primary screen, biochemical, fluorescence polarization; recombinant caTPT1, FP RNA substrate dephosphorylation; inhibition, % at 5 µM; 300,000 tested, 0.81% active;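 active = inhibition above the mean of all tested compounds plus 3 SD, set per screening campaign, cut at about 24% in these data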;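 also: plate controls were DMSO alone for no effect and ferristatin control at 100 nM for full effect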
IDE cell inh: human IDE inhibitors in live cells, primary screen, fluorescence polarization, HEK cells, FAbetaB substrate; AID 434962, 2010; inhibition, % at 5.59 µM; FAbetaB cleavage; Insulin-degrading enzyme (Homo sapiens), P14735; 320,000 tested, 0.41% active;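 active = percent inhibition above the average of all tested compounds plus 3 SD, set per screening campaign, cut at about 16% in these data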;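 also: IDE supplied by intact live HEK cells; FP after avidin binding of uncleaved biotin substrate so inhibition keeps polarization high; 0% = DMSO wells and 100% = 60 µM reference IDE inhibitor Ii1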
proCasp3 act: activators of human procaspase-3 D3A mutant, primary screen, biochemical, absorbance, PC-3 D3A mutant, single concentration; Caspase-3 (Homo sapiens), P42574; recombinant procaspase-3 D3A, Ac-DEVD-pNA absorbance 405 nm; activation, % at 8.5 µM; 330,000 tested, 0.11% active;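 active = activation above the mean of all tested compounds plus 3 SD, cut at about 21% in these data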;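 also: 0% = DMSO alone and 100% = DMSO wells spiked with extra 5 µM PC-3 D3A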
Target sequence (P42574 whole entry D9A/D28A/D175A): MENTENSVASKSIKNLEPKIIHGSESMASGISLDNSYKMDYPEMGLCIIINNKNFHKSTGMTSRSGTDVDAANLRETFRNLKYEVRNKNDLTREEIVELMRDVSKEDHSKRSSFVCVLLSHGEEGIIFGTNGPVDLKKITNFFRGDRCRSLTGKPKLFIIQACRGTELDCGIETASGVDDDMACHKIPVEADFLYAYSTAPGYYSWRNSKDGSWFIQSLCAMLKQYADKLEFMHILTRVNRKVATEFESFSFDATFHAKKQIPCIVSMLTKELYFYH
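material = Procaspase-3 D3A mutant | probe or stimulus = Ac-DEVD-pNA | compound = single dose, 8.5 µM nominal compound, 0.8% DMSO | timing = 1 h preincubation, 2 h reaction | measured by = 405 nm absorbance of p-nitroaniline, reads at 0 and 120 min | benchmarks = DMSO-only low control, 5 µM PC-3 D3A high control | repeats = singlicate, each compound tested once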
IDE cell activ: human IDE activators in live cells, primary screen, fluorescence polarization, HEK cells, FAbeta-B substrate; activation, % at 5.96 µM; FAbeta-B cleavage; 0% vehicle, 100% cell-free pure enzyme wells; AID 493087, 2011; 340,000 tested, 0.073% active;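 active = activation above the mean of all tested compounds plus 3 SD, set per screening campaign, cut at about 17% in these data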
TPT1 inh confirm: Candida albicans TPT1 inhibitors, confirmation, biochemical, fluorescence polarization, triplicate. AID 2149, 2009. recombinant caTPT1, RNase T1 coupled. 2,400 tested, 74% active. inhibition, % at 5 µM. shares compounds with TPT1 inh;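 active = inhibition above the primary screen limit, the mean inhibition of all tested compounds plus 3 SD, cut at about 25% in these data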
RNase T1 inh: RNase T1 inhibitors, counter-screen for TPT1 inhibitor project, biochemical, fluorescence polarization | shares compounds with TPT1 inh | RNase T1 cleavage, 1536-well | inhibition, % at 5 µM | 2,400 tested, 83% active | AID 2153, 2009;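 active = inhibition above the solvent-only control well mean plus 3 SD, limit set per screening run, cut at about 23% in these data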;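 also: plate controls were DMSO wells with enzyme for no effect and wells without RNase T1 for full effect; inhibitors block cleavage so intact labeled substrate keeps polarization high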
Target sequence (P00651 whole entry, looked up): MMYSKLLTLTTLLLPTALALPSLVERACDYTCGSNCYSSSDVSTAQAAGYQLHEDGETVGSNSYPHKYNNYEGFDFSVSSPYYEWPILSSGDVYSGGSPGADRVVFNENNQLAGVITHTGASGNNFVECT
Active calls of the source: *.

For O=C(Nc1ccc(F)c(Cl)c1)c1cncs1 the results were proCasp7 act 7, TPT1 inh -3, IDE cell inh -1, proCasp3 act -3 and IDE cell activ 3.
COc1ccccc1NC(=O)CSc1nc(N)c(C#N)cc1C#N was read as proCasp7 act -6, TPT1 inh 32*, IDE cell inh -6, proCasp3 act -14, TPT1 inh confirm 39* and RNase T1 inh 50*.
`O=S(=O)(NCc1ccc(F)cc1)c1ccc(Br)cc1Br` gave proCasp7 act 4, IDE cell inh -4, proCasp3 act -6 and IDE cell activ -2.
For CCN(CC(=O)Nc1c(F)cccc1F)C(=O)c1ccc(S(=O)(=O)N(CC)c2ccccc2)cc1 the results were IDE cell activ -1.
`CCCCN=c1scc(-c2ccc3c(c2)NC(=O)CO3)n1N=C1CCCC1` gave proCasp7 act -8, TPT1 inh 10, IDE cell inh 1, proCasp3 act -5 and IDE cell activ -1.
Screening CN1CCc2c(sc3nc(NN)n(-c4ccc(Cl)cc4)c(=O)c23)C1 returned proCasp7 act -7, TPT1 inh 38*, IDE cell inh 2, proCasp3 act -1, IDE cell activ 6, TPT1 inh confirm 18 and RNase T1 inh 24*.
For COc1ccccc1C(=O)NC(=O)COC(=O)c1oc2ccccc2c1C the results were proCasp7 act 0, IDE cell inh 1, proCasp3 act 4 and IDE cell activ -1.
For Cc1ccc(-c2ccc(/C=C/C(=O)c3ccccc3)o2)cc1 the results were proCasp7 act -26, TPT1 inh 48*, IDE cell inh -4, proCasp3 act -13, IDE cell activ -5, TPT1 inh confirm 77* and RNase T1 inh 84*.
CCOc1ccc(C2C(C#N)=C(N)SC(N)=C2C#N)cc1OCC was read as proCasp7 act -20, TPT1 inh 126*, IDE cell inh 10, proCasp3 act -10, IDE cell activ -13, TPT1 inh confirm 132* and RNase T1 inh 128*.
`CCCN(C(=O)C1CCN(S(=O)(=O)c2ccc(OC)c(OC)c2)CC1)C1CCS(=O)(=O)C1` (stereo not drawn) gave proCasp7 act 0, TPT1 inh 0, IDE cell inh 1, proCasp3 act -2 and IDE cell activ 5.
Screening CSc1nsc(/C=C/Nc2ccc(C)c(C)c2)c1C#N returned proCasp7 act -25, TPT1 inh 34*, IDE cell inh 0, proCasp3 act -21, IDE cell activ -8, TPT1 inh confirm 66* and RNase T1 inh 85*.
CC(=O)/C(N=Nc1cc(C)ccc1O)=C(\C)O was read as proCasp7 act 5, TPT1 inh 44*, IDE cell inh -3, proCasp3 act -1, IDE cell activ -3, TPT1 inh confirm 29* and RNase T1 inh 48*.
CCC1(CC)NC(=O)N(CC(=O)Nc2sc3c(c2C(N)=O)CCC3)C1=O was read as proCasp7 act -1, TPT1 inh 28*, IDE cell inh 4, proCasp3 act 0, IDE cell activ 5, TPT1 inh confirm 37* and RNase T1 inh 48*.
For Cc1ccc(C(=O)N2CCCN(c3nc4cc5c(cc4cc3C#N)OCO5)CC2)cc1 the results were proCasp7 act -18, TPT1 inh -20, IDE cell inh 8, proCasp3 act -9 and IDE cell activ 5.
COC(=O)C1CCN(C(=O)CN2C(=O)NC(CC(C)C)C2=O)CC1 (stereo not drawn) was read as proCasp7 act 5, IDE cell inh -3, proCasp3 act 3 and IDE cell activ 0.
For COc1cc(OC)cc(C(C(=O)NCc2ccccc2)N(Cc2ccco2)C(=O)c2ccno2)c1 (stereo not drawn) the results were proCasp7 act 14, TPT1 inh 42*, IDE cell inh 0, proCasp3 act -7, IDE cell activ 1, TPT1 inh confirm 16 and RNase T1 inh 25*.
`Cc1cc(C)cc(N=Cc2[nH]c3ccc(Br)c(Cl)c3c2O)c1` gave proCasp7 act 1, TPT1 inh 121*, IDE cell inh 9, proCasp3 act 1, IDE cell activ -51, TPT1 inh confirm 111* and RNase T1 inh 111*.
`COc1ccc(NC2CCCN(C(=O)C3=NN(C)C(=O)CC3)C2)cc1OC` (stereo not drawn) gave proCasp7 act -37, TPT1 inh -4, IDE cell inh 1, proCasp3 act -22 and IDE cell activ 6.
Screening CC(C)(C)C(=O)CSc1ccc(S(=O)(=O)N2CCN(Cc3ccccc3)CC2)cn1 returned proCasp7 act 9, IDE cell inh 1, proCasp3 act -9 and IDE cell activ 5.
For O=C(C(c1ccccc1)c1ccccc1)N1CC[C@@]2(O)CCCC[C@H]2C1 the results were proCasp7 act 1, TPT1 inh 0, IDE cell inh 0, proCasp3 act -10 and IDE cell activ 5.
Screening Cc1cc(C)c(S(=O)(=O)NCCCn2ccnc2)cc1C returned proCasp7 act 5, TPT1 inh -2, IDE cell inh -1, proCasp3 act 6 and IDE cell activ 0.
Screening O=C(Cn1c(Cc2ccccc2)nc2ccccc21)NCc1ccc2c(c1)OCO2 returned proCasp7 act 2, TPT1 inh 61*, IDE cell inh 5, proCasp3 act 3, IDE cell activ 5, TPT1 inh confirm 10 and RNase T1 inh 16.
Screening CCC(C)Sc1ccc([C@@H]2[C@@H]3C(=O)N(CC)C(=O)[C@@H]3[C@]3(C(=O)OC)CCCCN23)cc1 (stereo partly drawn) returned proCasp7 act -12, IDE cell inh -3, proCasp3 act 0 and IDE cell activ 7.
O=C(/C=C/c1ccco1)N1CCC(Cc2ccccc2)CC1 was read as proCasp7 act 9, TPT1 inh 131*, IDE cell inh 6, proCasp3 act 11, IDE cell activ 6, TPT1 inh confirm 2 and RNase T1 inh 2.
